Experimental data gathered from unrelated publications.
Converted amounts (≈) assume the structure as drawn.

SMILES | tested on | test | system | conditions | measurement | value
Oc1cc2c(cc1O)C(Cc1ccccc1)NCC2 (stereo not drawn) | – | ABTS scavenging | – | 10 min, dark | IC50 | 8.14 µM
O=C(O)CCC(=O)OCCN(Cc1ccc(Oc2ccc([N+](=O)[O-])cc2)cc1)C(=O)C(Cl)Cl | Leishmania donovani | parasite growth, resazurin | – | 72 h, promastigote | IC50 | 2.68 µM
O=C1O[C@H]([C@@H](O)CO)C(O)=C1O | – | ABTS scavenging | – | 20 min | IC50 | 54.5 µg/mL
CCCCCCCCCCC1NCCc2cc(O)c(O)cc21 (stereo not drawn) | – | ABTS scavenging | – | 10 min, dark | IC50 | 69.9 µM
C[C@@H]1[C@H](O)[C@@H](C)/C=C/C=C/C=C/C=C/C=C/C=C/C=C/[C@H](O[C@@H]2O[C@H](C)[C@@H](O)[C@H](N)[C@@H]2O)C[C@@H]2O[C@](O)(C[C@@H](O)C[C@@H](O)[C@H](O)CC[C@@H](O)C[C@@H](O)CC(=O)O[C@H]1C)C[C@H](O)[C@H]2C(=O)O | Leishmania donovani | parasite growth | THP-1 | 72 h, intracellular, amastigote | IC50 | 0.6 µM
O=C1O[C@H]([C@@H](O)CO)C(O)=C1O | – | ABTS scavenging, absorbance | – | dark | IC50 | 5.42 µg/mL
CCCCCCCCCCCCCCCCCCOc1cccc(CC(=O)OCC[N+](C)(C)C)c1 | NCI-H522 | cell growth or viability, SRB | – | 10 µM | inhibition | 13.3%
CCCCCCCCCC1NCCc2cc(O)c(O)cc21 (stereo not drawn) | – | ABTS scavenging | – | 10 min, dark | IC50 | 57.3 µM
CCCCCCCCCCCCCCCCOP(=O)([O-])OCC[N+](C)(C)C | Leishmania donovani | parasite growth | THP-1 | 72 h, intracellular, amastigote | IC50 | 3.78 µM
CN1CCN(S(=O)(=O)c2ccc(-c3ccc4nncc(Nc5ncc(Cl)cn5)c4c3)cc2)CC1 | Leishmania donovani | parasite growth | – | intracellular, amastigote | EC50 | 0.035 µg/mL (≈ 0.0706 µM)
Oc1cc2c(cc1O)C(CCc1ccccc1)NCC2 (stereo not drawn) | – | ABTS scavenging | – | 10 min, dark | IC50 | 8.09 µM
CCOc1ccc(Nc2c3c(nc4ccccc24)CCC3)cc1 | Leishmania donovani | parasite growth | THP-1 | 72 h, intracellular, amastigote | IC50 | 0.78 µM
COc1cc(C2NCCc3cc(O)c(O)cc32)ccc1O (stereo not drawn) | – | ABTS scavenging | – | 10 min, dark | IC50 | 14 µM
c1ccc(Oc2ccc(Nc3c4c(nc5ccccc35)CCC4)cc2)cc1 | Leishmania donovani | parasite growth | THP-1 | intracellular, amastigote | IC50 | 0.57 µM
CCCCCCCCCCCCCCCCCCOc1cccc(CC(=O)OCCC[N+](C)(C)C)c1 | NCI-H522 | cell growth or viability, SRB | – | 10 µM | inhibition | 21.8%
